Results on 13 compounds are retold here after ChEMBL document CHEMBL1141861, “Synthesis and in vitro anti-hepatitis B and C virus activities of ring-expanded ('fat') nucleobase analogues containing the imidazo[4,5-e][1,3]diazepine-4,8-dione ring system” (Bioorg Med Chem Lett, 2005).

Test [1] has as its system Huh-7. In words: Selectivity index (toxicity/antiviral activity). The format is functional. The method in brief: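 Huh7 ET HCV luciferase replicon cells, single 10 µM primary screen. Index is the ratio of β-actin RNA level (% control) to replicon-derived luciferase activity (% control).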
In test [2] the test system is Huh-7. Nature of the test: Cytotoxicity against Huh7ET cell line containg HCV replicon at 10 uM assessed by measuring the beta-actin RNA level relative to control. The format is functional, Homo sapiens. The method in brief:
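Huh7 ET HCV replicon (luciferase reporter) cells treated at 10 µM in the same primary screen. Cellular β-actin RNA level is used to compute cytotoxicity, expressed as % of control.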

Test [3] relates to Hepatitis C virus. Nature of the test: Antiviral activity against HCV in Huh7 ETcell line at 10 uM assessed by measuring HCV-RNA-derived LUC activity relative to control. The format is functional, Hepacivirus hominis. The method in brief: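 Primary single-concentration screen (10 µM) in Huh7 ET cells carrying an HCV RNA replicon with a stable luciferase reporter. Replicon-derived luciferase activity serves as an indirect measure of HCV RNA and is expressed as % of control.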

The test system of test [4] is Hepatitis B virus. Nature of the test: Inhibition of synthesis of intracellular HBV DNA replicative intermediates in cultured human hepatoblastoma 2.2.15 cells. The format is functional, organism-based. To be noted: HepG2 2.2.15. The method in brief:
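2.2.15 cells were dosed daily for nine days and lysed 24 h after day 9. Intracellular HBV DNA replicative intermediates were measured by Southern/dot blot hybridization with ³²P-labelled HBV probes. EC50 and EC90 came from linear regression on combined treated-culture data, with SD from the regression standard error.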

Test [5] deals with HepG2. Nature of the test: Selectivity index (CC50/EC50) for inhibition of HBV virion DNA synthesis in human hepatoblastoma 2.2.15 cells. The format is functional. The method in brief:
(§1)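 2.2.15 cells were dosed daily for nine days. CC50 is the neutral red uptake concentration causing a twofold reduction versus untreated cultures. EC50 is from blot hybridization of intracellular replicative intermediates or extracellular virion DNA, by linear regression. Index = CC50/EC50.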

Test [6] deals with Hepatitis B virus. In words: Inhibition of synthesis of extracellular virion DNA release in cultured human hepatoblastoma 2.2.15 cells. The format is functional, organism-based. As to conditions: HepG2 2.2.15. The method, boiled down:
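Confluent 2.2.15 cells were dosed daily for nine days. Culture medium was collected daily, and extracellular virion HBV DNA was assayed on days 0, 3, 6 and 9 by blot hybridization using ³²P-labelled HBV-specific probes. EC50 and EC90 (50%/90% inhibition) came from linear regression on all treated cultures, with SD taken from the regression standard error.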

Test [7] relates to HepG2. In words: Selectivity index (CC50/EC50) for inhibition of HBV replicative intermediate synthesis in human hepatoblastoma 2.2.15 cells. The format is functional. The method, boiled down:
as §1

Test [8] deals with HepG2. Nature of the test: Cytotoxicity against human hepatoblastoma 2.2.15 cells. The format is functional. The method in brief: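 Confluent HBV-producing 2.2.15 cells received compound daily for nine days. Cytotoxicity was read by neutral red dye uptake. CC50 is the concentration giving a twofold drop in uptake from the mean of untreated cultures.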

In test [1], `CCCCCCCCCCCCNc1nc(=O)c2c(nc(Br)n2Cc2ccc(OC)cc2)c(=O)[nH]1` gave a Selectivity index of 1. Moreover, the Activity in test [2] and in test [3] was 47% each time.
The compound `CCNc1nc(=O)c2c(nc(Br)n2Cc2ccc(OC)cc2)c(=O)[nH]1` showed a Selectivity index in test [1] of 1.912. For the same compound, the values for the Activity in test [2] and in test [3] were 65% and 34%, respectively.
The like results for `CCCCCCCCNc1nc(=O)c2c(nc(Br)n2COCc2ccccc2)c(=O)[nH]1` were, in that order, 2.1, 61% and 29%.
On to `CNc1nc(=O)c2c(nc(Br)n2Cc2ccc(OC)cc2)c(=O)[nH]1`, for which the Selectivity index in test [1] is 1.453. The values for the Activity in test [2] and in test [3] were 48% and 33%, respectively.
For `CCCCCCCCCCCCCCCCNc1nc(=O)c2c(nc(Br)n2Cc2ccc(OC)cc2)c(=O)[nH]1` the same measures were 0.043, 3% and 70%.
In test [1], `CCCCCCCCNc1nc(=O)c2c(nc(Br)n2Cc2ccc(OC)cc2)c(=O)[nH]1` came in with a Selectivity index of 2.155. Moreover, the values for the Activity in test [2] and in test [3] were 69% and 32%, respectively.
On to `CCCCCCCCCCNc1nc(=O)c2c(nc(Br)n2Cc2ccc(OC)cc2)c(=O)[nH]1`, for which, in test [1], the Selectivity index came to 0.604. Moreover, the results for the Activity in test [2] and in test [3] were 32% and 53%, respectively.
One may read the EC50 as the concentration needed to bring the measured effect to its halfway point. A high value points to lower potency in that assay. Broadly, the EC90 is the concentration at which the effect reaches the 90% level. Read a high EC90 as a need for much substance. What is called CC50 is the concentration giving 50% cytotoxicity. Read a low CC50 as harm at low concentration. With `CCCCCCCCNc1nc(=O)c2c(nc(Br)n2Cc2ccccc2)c(=O)[nH]1`, the values for the Selectivity index in test [1], in test [5] and in test [7] were 1.06, 168 and 34, respectively. The 50% effective concentration (EC50) turned out to be 8.4 µM in test [4] and 1700 nM in test [6]. The figures for the 90% effect concentration (EC90) in test [4] and in test [6] were 28 µM and 6.9 µM, respectively. Also, the values for the Activity in test [2] and in test [3] were 83% and 78%, respectively. Further, in test [8], the 50% cytotoxic concentration (CC50) turned out to be 0.286 mM.
In test [1], `COc1ccc(Cn2c(Br)nc3c(=O)nc(N)[nH]c(=O)c32)cc1` displayed a Selectivity index of 1.435. For the same compound, the values for the Activity in test [2] and in test [3] were 89% and 62%, respectively.
For `CCCCCCCCCCCCCCNc1nc(=O)c2c(nc(Br)n2Cc2ccc(OC)cc2)c(=O)[nH]1` the same measures were 0.532, 34% and 64%.
In turn, `COc1ccc(Cn2c(Br)nc3c(=O)nc(NCc4ccccc4)[nH]c(=O)c32)cc1` gave a Selectivity index in test [1] of 1.255. Further, the results for the Activity in test [2] and in test [3] were 69% and 55%, respectively.
`Nc1ccn([C@@H]2CS[C@H](CO)O2)c(=O)n1` [LAMIVUDINE] yielded an EC50 in test [4] of 0.251 µM. Besides, the EC90 in test [4] was found to be 0.648 µM; in test [6], 0.151 µM. Also, the Selectivity index in test [5] is 44979; in test [7], 8602. In test [8], this compound came in with a 50% cytotoxic concentration (CC50) of 2.16 mM.
Compound `NC(=O)c1ncn([C@@H]2O[C@H](CO)[C@@H](O)[C@H]2O)n1` [RIBAVIRIN] showed a Selectivity index in test [1] of 0.42. For the same compound, the Activity is reported as 12% in test [2] and 89% in test [3].
